≈ marks a conversion by molar mass, not a printed value.
Experiments:
Format in all cases: functional
Candida albicans = assay: Antimicrobial activity against Candida albicans after 24 hrs by NCCLS method
Method in brief: (§1)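 Broth serial-dilution MIC in 96-well plates, RPMI 1640 buffered with 0.165 M MOPS. Strains from ATCC or clinical isolates; fluconazole reference. MIC = lowest concentration giving ≥80% growth inhibition (turbidity) versus drug-free control. Read at 24 h for Candida spp., 72 h for C. neoformans, 7 days for filamentous fungi.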

Pichia kudriavzevii = assay: Antimicrobial activity against Candida krusei after 24 hrs by NCCLS method; method in brief: as §1
Candida tropicalis = assay: Antimicrobial activity against Candida tropicalis after 24 hrs by NCCLS method; method in brief: as §1
Cryptococcus neoformans = assay: Antimicrobial activity against Cryptococcus neoformans after 72 hrs by NCCLS method; method in brief: as §1
Candida parapsilosis = assay: Antimicrobial activity against Candida parapsilosis after 24 hrs by NCCLS method; details: Lodderomyces parapsilosis; method in brief: as §1
Aspergillus fumigatus = assay: Antimicrobial activity against Aspergillus fumigatus after 7 days by NCCLS method; details: 168 h; method in brief: as §1
Nannizzia gypsea = assay: Antimicrobial activity against Microsporum gypseum after 7 days by NCCLS method; details: 168 h; method in brief: as §1
Trichophyton rubrum = assay: Antimicrobial activity against Trichophyton rubrum after 7 days by NCCLS method; details: 168 h; method in brief: as §1

Compound | MIC80 (Candida albicans) | MIC80 (Pichia kudriavzevii) | MIC80 (Candida tropicalis) | MIC80 (Cryptococcus neoformans) | MIC80 (Candida parapsilosis) | MIC80 (Aspergillus fumigatus) | MIC80 (Nannizzia gypsea) | MIC80 (Trichophyton rubrum)
CCCCCCCCN1CCc2c(c3cc(F)ccc3n2C)C1 | 64 mg/L (≈ 202 µM) | > 64 mg/L | > 64 mg/L | > 64 mg/L | 64 mg/L (≈ 202 µM) | > 64 mg/L | – | –
CCCCCCN1CCc2c(c3cc(Cl)ccc3n2C)C1 | > 64 mg/L | 64 mg/L (≈ 210 µM) | > 64 mg/L | > 64 mg/L | > 64 mg/L | 64 mg/L (≈ 210 µM) | – | –
CCCCCCCN1CCc2c(c3cc(Cl)ccc3n2C)C1 | > 64 mg/L | > 64 mg/L | > 64 mg/L | > 64 mg/L | > 64 mg/L | > 64 mg/L | – | –
CCCCCCCCN1CCc2c(c3cc(Cl)ccc3n2C)C1 | > 64 mg/L | 64 mg/L (≈ 192 µM) | > 64 mg/L | > 64 mg/L | 64 mg/L (≈ 192 µM) | > 64 mg/L | – | –
CCCCCCN1CCc2c(c3cc(Br)ccc3n2C)C1 | > 64 mg/L | > 64 mg/L | > 64 mg/L | > 64 mg/L | > 64 mg/L | 64 mg/L (≈ 183 µM) | – | –
CCCCCCCN1CCc2c(c3cc(Br)ccc3n2C)C1 | > 64 mg/L | > 64 mg/L | > 64 mg/L | 64 mg/L (≈ 176 µM) | 64 mg/L (≈ 176 µM) | > 64 mg/L | – | –
CCCCCCCCN1CCc2c(c3cc(Br)ccc3n2C)C1 | 64 mg/L (≈ 170 µM) | > 64 mg/L | > 64 mg/L | 64 mg/L (≈ 170 µM) | 16 mg/L (≈ 42.4 µM) | > 64 mg/L | – | –
CCCCCCN1CCc2c(c3cc(I)ccc3n2C)C1 | > 64 mg/L | > 64 mg/L | > 64 mg/L | > 64 mg/L | 64 mg/L (≈ 161 µM) | > 64 mg/L | – | –
CCCCCCCN1CCc2c(c3cc(I)ccc3n2C)C1 | > 64 mg/L | > 64 mg/L | > 64 mg/L | > 64 mg/L | 64 mg/L (≈ 156 µM) | > 64 mg/L | – | –
CCCCCCCCN1CCc2c(c3cc(I)ccc3n2C)C1 | 64 mg/L (≈ 151 µM) | 64 mg/L (≈ 151 µM) | > 64 mg/L | > 64 mg/L | 16 mg/L (≈ 37.7 µM) | > 64 mg/L | – | –
CCCCCCN1CCc2c(c3cc(C)ccc3n2C)C1 | 64 mg/L (≈ 225 µM) | 16 mg/L (≈ 56.2 µM) | 64 mg/L (≈ 225 µM) | 64 mg/L (≈ 225 µM) | 64 mg/L (≈ 225 µM) | 64 mg/L (≈ 225 µM) | – | –
CCCCCCCN1CCc2c(c3cc(C)ccc3n2C)C1 | 16 mg/L (≈ 53.6 µM) | 64 mg/L (≈ 214 µM) | 64 mg/L (≈ 214 µM) | > 64 mg/L | 16 mg/L (≈ 53.6 µM) | 16 mg/L (≈ 53.6 µM) | – | –
CCCCCCCCN1CCc2c(c3cc(C)ccc3n2C)C1 | 16 mg/L (≈ 51.2 µM) | 64 mg/L (≈ 205 µM) | 64 mg/L (≈ 205 µM) | > 64 mg/L | 16 mg/L (≈ 51.2 µM) | 16 mg/L (≈ 51.2 µM) | – | –
OC(Cn1cncn1)(Cn1cncn1)c1ccc(F)cc1F [FLUCONAZOLE] | 1 mg/L (≈ 3.27 µM) | 0.5 mg/L (≈ 1.63 µM) | 1 mg/L (≈ 3.27 µM) | 1 mg/L (≈ 3.27 µM) | 1 mg/L (≈ 3.27 µM) | > 64 mg/L | 16 mg/L (≈ 52.2 µM) | 4 mg/L (≈ 13.1 µM)

Source: ChEMBL document CHEMBL1770107, “Design and synthesis of antifungal benzoheterocyclic derivatives by scaffold hopping” (2011)
